According to ChEMBL document CHEMBL4261538, “Synthesis and molecular docking studies of xanthone attached amino acids as potential antimicrobial and anti-inflammatory agents” (Medchemcomm, 2017):
In brackets after ≈: the same amount, converted by molar mass. Activity calls are given as the source filed them. No cut-off for these calls is given here.

Key:
Staphylococcus aureus [1] = assay: Antibacterial activity against Staphylococcus aureus at 25 ug/ml incubated for 24 hrs by agar well diffusion method; format: functional; settings: read-out: DIZ
How it was run: (§1)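 Bacteria grown in nutrient broth at 37 °C for 24 h, then subcultured at room temperature. Compounds dissolved in DMSO at 5 mg mL⁻¹ and 5–20 µL added to 6 mm wells, giving 25, 50, 75, 100 µg per well. Gentamicin was the positive control and DMSO the negative control. Plates held at 37 °C for 24 h, then inhibition zone diameter (mm) measured. Values are means of three determinations.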

Staphylococcus aureus [2] = assay: Antibacterial activity against Staphylococcus aureus at 50 ug/ml incubated for 24 hrs by agar well diffusion method; format: functional; settings: read-out: DIZ; how it was run: as §1
Staphylococcus aureus [3] = assay: Antibacterial activity against Staphylococcus aureus at 75 ug/ml incubated for 24 hrs by agar well diffusion method; format: functional; settings: read-out: DIZ; how it was run: as §1
Staphylococcus aureus [4] = assay: Antibacterial activity against Staphylococcus aureus at 100 ug/ml incubated for 24 hrs by agar well diffusion method; format: functional; settings: read-out: DIZ; how it was run: as §1
Bacillus subtilis [5] = assay: Antibacterial activity against Bacillus subtilis at 25 ug/ml incubated for 24 hrs by agar well diffusion method; format: functional; settings: read-out: DIZ; how it was run: as §1
Bacillus subtilis [6] = assay: Antibacterial activity against Bacillus subtilis at 50 ug/ml incubated for 24 hrs by agar well diffusion method; format: functional; settings: read-out: DIZ; how it was run: as §1
Bacillus subtilis [7] = assay: Antibacterial activity against Bacillus subtilis at 75 ug/ml incubated for 24 hrs by agar well diffusion method; format: functional; settings: read-out: DIZ; how it was run: as §1
Bacillus subtilis [8] = assay: Antibacterial activity against Bacillus subtilis at 100 ug/ml incubated for 24 hrs by agar well diffusion method; format: functional; settings: read-out: DIZ; how it was run: as §1
Escherichia coli [9] = assay: Antibacterial activity against Escherichia coli at 25 ug/ml incubated for 24 hrs by agar well diffusion method; format: functional; settings: read-out: DIZ; how it was run: as §1
Escherichia coli [10] = assay: Antibacterial activity against Escherichia coli at 50 ug/ml incubated for 24 hrs by agar well diffusion method; format: functional; settings: read-out: DIZ; how it was run: as §1
Escherichia coli [11] = assay: Antibacterial activity against Escherichia coli at 75 ug/ml incubated for 24 hrs by agar well diffusion method; format: functional; settings: read-out: DIZ; how it was run: as §1
Escherichia coli [12] = assay: Antibacterial activity against Escherichia coli at 100 ug/ml incubated for 24 hrs by agar well diffusion method; format: functional; settings: read-out: DIZ; how it was run: as §1
Klebsiella pneumoniae [13] = assay: Antibacterial activity against Klebsiella pneumoniae at 25 ug/ml incubated for 24 hrs by agar well diffusion method; format: functional; settings: read-out: DIZ; how it was run: as §1
Klebsiella pneumoniae [14] = assay: Antibacterial activity against Klebsiella pneumoniae at 50 ug/ml incubated for 24 hrs by agar well diffusion method; format: functional; settings: read-out: DIZ; how it was run: as §1
Klebsiella pneumoniae [15] = assay: Antibacterial activity against Klebsiella pneumoniae at 75 ug/ml incubated for 24 hrs by agar well diffusion method; format: functional; settings: read-out: DIZ; how it was run: as §1
Klebsiella pneumoniae [16] = assay: Antibacterial activity against Klebsiella pneumoniae at 100 ug/ml incubated for 24 hrs by agar well diffusion method; format: functional; settings: read-out: DIZ; how it was run: as §1
Aspergillus niger [17] = assay: Antifungal activity against Aspergillus niger at 25 ug/ml incubated for 48 hrs by agar well diffusion method; format: functional; settings: read-out: DIZ
How it was run: (§2)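 Compounds dissolved in DMSO at 5 mg mL⁻¹ and 5–20 µL added to 6 mm wells, giving 25, 50, 75, 100 µg per well. Bavistin was the positive control and DMSO the negative control. Plates incubated at 28 °C for 48 h, then inhibition zone diameter (mm) measured. Values are means of three determinations.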

Aspergillus niger [18] = assay: Antifungal activity against Aspergillus niger at 50 ug/ml incubated for 48 hrs by agar well diffusion method; format: functional; settings: read-out: DIZ; how it was run: as §2
Aspergillus niger [19] = assay: Antifungal activity against Aspergillus niger at 75 ug/ml incubated for 48 hrs by agar well diffusion method; format: functional; settings: read-out: DIZ; how it was run: as §2
Aspergillus niger [20] = assay: Antifungal activity against Aspergillus niger at 100 ug/ml incubated for 48 hrs by agar well diffusion method; format: functional; settings: read-out: DIZ; how it was run: as §2
Candida albicans [21] = assay: Antifungal activity against Candida albicans at 25 ug/ml incubated for 48 hrs by agar well diffusion method; format: functional; settings: read-out: DIZ; how it was run: as §2
Candida albicans [22] = assay: Antifungal activity against Candida albicans at 50 ug/ml incubated for 48 hrs by agar well diffusion method; format: functional; settings: read-out: DIZ; how it was run: as §2
Candida albicans [23] = assay: Antifungal activity against Candida albicans at 75 ug/ml incubated for 48 hrs by agar well diffusion method; format: functional; settings: read-out: DIZ; how it was run: as §2
Candida albicans [24] = assay: Antifungal activity against Candida albicans at 100 ug/ml incubated for 48 hrs by agar well diffusion method; format: functional; settings: read-out: DIZ; how it was run: as §2
Fusarium oxysporum [25] = assay: Antifungal activity against Fusarium oxysporum at 25 ug/ml incubated for 48 hrs by agar well diffusion method; format: functional; how it was run: as §2
Fusarium oxysporum [26] = assay: Antifungal activity against Fusarium oxysporum at 50 ug/ml incubated for 48 hrs by agar well diffusion method; format: functional; how it was run: as §2
Fusarium oxysporum [27] = assay: Antifungal activity against Fusarium oxysporum at 75 ug/ml incubated for 48 hrs by agar well diffusion method; format: functional; how it was run: as §2
Fusarium oxysporum [28] = assay: Antifungal activity against Fusarium oxysporum at 100 ug/ml incubated for 48 hrs by agar well diffusion method; format: functional; how it was run: as §2
Erythrocyte = assay: Anti-inflammatory activity in human RBC assessed as inhibition of hypotonic solution-induced hemolysis after 10 mins by spectrophotometric method; format: functional, cell-based
How it was run: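 Human blood (heparinized) washed with 0.9% saline, packed cells made into a 40% v/v stock in isotonic phosphate buffer (154 mM NaCl, 10 mM sodium phosphate, pH 7.4). Stock RBC mixed with hypotonic buffer (50 mM NaCl, 10 mM phosphate, pH 7.4) plus sample at 20–100 µg mL⁻¹.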

| SMILES | zone of inhibition at 25 µg/mL (Staphylococcus aureus [1]) [mm] | zone of inhibition at 50 µg/mL (Staphylococcus aureus [2]) [mm] | zone of inhibition at 75 µg/mL (Staphylococcus aureus [3]) [mm] | zone of inhibition at 100 µg/mL (Staphylococcus aureus [4]) [mm] | zone of inhibition at 25 µg/mL (Bacillus subtilis [5]) [mm] | zone of inhibition at 50 µg/mL (Bacillus subtilis [6]) [mm] | zone of inhibition at 75 µg/mL (Bacillus subtilis [7]) [mm] | zone of inhibition at 100 µg/mL (Bacillus subtilis [8]) [mm] | zone of inhibition at 25 µg/mL (Escherichia coli [9]) [mm] | zone of inhibition at 50 µg/mL (Escherichia coli [10]) [mm] | zone of inhibition at 75 µg/mL (Escherichia coli [11]) [mm] | zone of inhibition at 100 µg/mL (Escherichia coli [12]) [mm] | zone of inhibition at 25 µg/mL (Klebsiella pneumoniae [13]) [mm] | zone of inhibition at 50 µg/mL (Klebsiella pneumoniae [14]) [mm] | zone of inhibition at 75 µg/mL (Klebsiella pneumoniae [15]) [mm] | zone of inhibition at 100 µg/mL (Klebsiella pneumoniae [16]) [mm] | zone of inhibition at 25 µg/mL (Aspergillus niger [17]) [mm] | zone of inhibition at 50 µg/mL (Aspergillus niger [18]) [mm] | zone of inhibition at 75 µg/mL (Aspergillus niger [19]) [mm] | zone of inhibition at 100 µg/mL (Aspergillus niger [20]) [mm] | also measured |
| --- | --- | --- | --- | --- | --- | --- | --- | --- | --- | --- | --- | --- | --- | --- | --- | --- | --- | --- | --- | --- | --- |
| CC[C@H](C)[C@H](N)C(=O)Oc1ccc2c(=O)c3ccccc3oc2c1.Cl | 7 | 12 | 19 | 23 | 11 | 17 | 20 | 24 | 10 | 13 | 18 | 22 | 8 | 13 | 18 | 24 | 10 | 15 | 18 | 23 | zone of inhibition at 25 µg/mL (Candida albicans [21]): 10 mm; zone of inhibition at 50 µg/mL (Candida albicans [22]): 14 mm; zone of inhibition at 75 µg/mL (Candida albicans [23]): 16 mm; zone of inhibition at 100 µg/mL (Candida albicans [24]): 20 mm; zone of inhibition at 25 µg/mL (Fusarium oxysporum [25]; read-out: DIZ): 11 mm; zone of inhibition at 50 µg/mL (Fusarium oxysporum [26]; read-out: DIZ): 15 mm; zone of inhibition at 75 µg/mL (Fusarium oxysporum [27]; read-out: DIZ): 19 mm; zone of inhibition at 100 µg/mL (Fusarium oxysporum [28]; read-out: DIZ): 21 mm; IC50 (Erythrocyte): 68 µg/mL |
| CC[C@H](C)[C@H](NC(=O)OC(C)(C)C)C(=O)Oc1ccc2c(=O)c3ccccc3oc2c1 | 4 | 10 | 15 | 19 | 7 | 11 | 14 | 19 | 8 | 12 | 19 | 22 | 7 | 14 | 20 | 25 | 8 | 12 | 16 | 20 | zone of inhibition at 25 µg/mL (Candida albicans [21]): 9 mm; zone of inhibition at 50 µg/mL (Candida albicans [22]): 13 mm; zone of inhibition at 75 µg/mL (Candida albicans [23]): 17 mm; zone of inhibition at 100 µg/mL (Candida albicans [24]): 22 mm; diameter of the inhibition zone (DIZ) (Fusarium oxysporum [25]): inactive; diameter of the inhibition zone (DIZ) (Fusarium oxysporum [26]): inactive; diameter of the inhibition zone (DIZ) (Fusarium oxysporum [27]): inactive; diameter of the inhibition zone (DIZ) (Fusarium oxysporum [28]): inactive; IC50 (Erythrocyte): 60 µg/mL (≈ 141 µM) |
